Measured values: ChEMBL document CHEMBL1125155, “Preparation and anticonvulsant activity of a series of functionalized alpha-aromatic and alpha-heteroaromatic amino acids” (J Med Chem, 1990)

Tests used:
[1] = Neurological toxicity was determined using horizontal screen test in mice after intraperitoneal administration; type: organism-based; settings: mouse, in vivo, ip
Procedure, shortened: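 Male CF-1 mice, ip dosing in 30% PEG 400. Previously trained mice placed on a 13 × 13 cm no. 4 mesh wire screen on a vertical rod. Rod rotated 180°; failure to return to top within 1 min counted as impairment.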

Mus musculus [2] = experiment: Concentration required to inhibit seizures was determined in MES test after (ip) administration in mice; type: functional
Procedure, shortened: (§1)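 Male CF-1 mice; compounds dissolved in 30% polyethylene glycol 400, given ip. Screening at 30, 100, 300 mg/kg, four mice per dose, tested at 0.5, 1 and 4 h for protection against maximal electroshock seizures.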

Mus musculus [3] = experiment: Concentration required to inhibit seizures was determined in MES test after (ip) administration in mice; Range is >100 to <300; type: functional
[4] = Neurological toxicity was determined using horizontal screen test in mice after intraperitoneal administration; Range is >100 to <300; type: organism-based; settings: mouse, in vivo, ip
Mus musculus [5] = experiment: Concentration required to inhibit seizures was determined in MES test after (ip) administration in mice; Range is >25 to <100; type: functional; procedure, shortened: as §1
[6] = Protective index (TD50/ED50) was determined; type: functional
Procedure, shortened: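 Ratio of horizontal-screen TD50 to MES ED50, both ip in male CF-1 mice given in 30% PEG 400. Both values taken at time of peak anticonvulsant activity, each from a dose-response curve (10–12 or 12 mice per dose).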

CC(=O)NC(C(=O)NCc1ccccc1)c1ccccc1 (configuration not stated)
TD50 [1]: > 40 mg/kg | ED50 (Mus musculus [2]): 32.1 mg/kg

CC(=O)N[C@H](C)C(=O)NCc1ccccc1
TD50 [1]: 214 mg/kg | ED50 (Mus musculus [2]): 54.8 mg/kg

CC(=O)NC(C(=O)NCc1cccc(F)c1)c1ccco1 (configuration not stated)
TD50 [1]: 136 mg/kg

CC(=O)NC(C(=O)NCc1ccccc1)c1ccc(C)o1 (configuration not stated)
TD50 [1]: 75.4 mg/kg

COc1ccc(C(NC(C)=O)C(=O)NCc2ccccc2)cc1 (configuration not stated)
ED50 (Mus musculus [2]): > 300 mg/kg

CC(=O)NC(C(=O)NCc1ccccc1)c1ccco1 (configuration not stated)
TD50 [1]: ~40 mg/kg | ED50 (Mus musculus [2]): 10.3 mg/kg

CC(=O)NC(C(=O)NCc1ccccc1)c1cccs1 (configuration not stated)
TD50 [1]: > 30 mg/kg

CC(=O)NC(C(=O)NCc1ccccc1)c1cc2ccccc2s1 (configuration not stated)
ED50 (Mus musculus [3]): > 100 mg/kg | TD50 [4]: > 100 mg/kg

CC(=O)NC(C(=O)NCc1ccc(F)cc1)c1ccco1 (configuration not stated)
TD50 [1]: 144 mg/kg

CC(=O)NC(C(=O)NCc1ccccc1)c1cc2ccccc2o1 (configuration not stated)
ED50 (Mus musculus [3]): > 100 mg/kg | TD50 [4]: > 100 mg/kg

CC(=O)NC(C(=O)NCc1ccccc1)c1cccn1C (configuration not stated)
ED50 (Mus musculus [2]): ~300 mg/kg

CC(=O)NC(C(=O)NCc1ccccc1)c1ccsc1 (configuration not stated)
TD50 [1]: > 100 mg/kg

CC(=O)NC(C(=O)NCc1ccccc1)c1ccc[nH]1 (configuration not stated)
TD50 [1]: > 30 mg/kg

CC(=O)N[C@H](C(=O)NCc1ccccc1)c1ccco1
TD50 [1]: > 200 mg/kg | ED50 (Mus musculus [2]): > 25 mg/kg

CC(=O)NC(C(=O)NCc1ccccc1)c1ccc2ccccc2c1 (configuration not stated)
TD50 [1]: > 300 mg/kg | ED50 (Mus musculus [2]): > 300 mg/kg

CC(=O)NC(C(=O)NCc1ccccc1)c1ccc(O)cc1 (configuration not stated)
ED50 (Mus musculus [2]): > 300 mg/kg

CC(=O)N[C@H](C(=O)NCc1ccccc1)c1ccccc1
TD50 [1]: > 100 mg/kg | ED50 (Mus musculus [2]): > 300 mg/kg

CC(=O)NC(C(=O)NCc1ccccc1)c1cc(C)ccc1O (configuration not stated)
ED50 (Mus musculus [2]): > 300 mg/kg

CC(=O)NC(C(=O)NCc1c(F)cccc1F)c1ccco1 (configuration not stated)
ED50 (Mus musculus [5]): > 25 mg/kg

CCC1(c2ccccc2)C(=O)NC(=O)NC1=O [PHENOBARBITAL]
ED50 (Mus musculus [2]): 21.8 mg/kg

CC(=O)N[C@@H](C(=O)NCc1ccccc1)c1ccco1
TD50 [1]: 23.8 mg/kg | ED50 (Mus musculus [2]): 3.3 mg/kg | Ratio [6]: 7.2

CC(=O)N[C@@H](C(=O)NCc1ccccc1)c1ccccc1
TD50 [1]: > 80 mg/kg | ED50 (Mus musculus [2]): 26.4 mg/kg

CC(=O)NC(C(=O)NCc1ccccc1)c1c[nH]c2ccccc12 (configuration not stated)
TD50 [1]: < 300 mg/kg | ED50 (Mus musculus [2]): > 300 mg/kg

CC(=O)N[C@@H](C)C(=O)NCc1ccccc1
TD50 [1]: 841 mg/kg | ED50 (Mus musculus [2]): 548 mg/kg
